What was measured:
[1] = biological target: T1, cGMP-specific 3',5'-cyclic phosphodiesterase (Homo sapiens, UniProt O76074); test: Inhibitory activity against phosphodiesterase 5 (PDE5) obtained from human corpus cavernosum tissue
Method in brief: (§1)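 Scintillation proximity assay: fixed enzyme amount with varying inhibitor concentrations; substrate cGMP (3:1 unlabelled to [³H]-labelled) at about 1/3 Km, so that IC50 ≈ Ki. Buffer 20 mM Tris–HCl pH 7.4, 5 mM MgCl2, BSA. Reactions started with enzyme, run 30–60 min at 30 °C, stopped with yttrium silicate SPA beads. Counts converted to % of uninhibited control; IC50 from curve fit.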

[2] = biological target: T1, cGMP-specific 3',5'-cyclic phosphodiesterase; test: Selectivity ratio of the compound against PDE6 to that of PED5
[3] = Relative inhibition of PDE11 and PDE5
Phosphodiesterase 6 = test: Inhibitory activity against phosphodiesterase 6 (PDE6) obtained from canine or bovine retina; assay type: protein assay; method in brief: as §1
[4] = biological target: Dual 3',5'-cyclic-AMP and -GMP phosphodiesterase 11A (Homo sapiens, UniProt Q9HCR9); test: Inhibitory activity against phosphodiesterase 11 (PDE11) obtained from recombinant Sf9 expression; method in brief: as §1
[5] = Relative inhibitoin of PDE11 and PDE5

Chain of Dual 3',5'-cyclic-AMP and -GMP phosphodiesterase 11A (Q9HCR9 whole entry): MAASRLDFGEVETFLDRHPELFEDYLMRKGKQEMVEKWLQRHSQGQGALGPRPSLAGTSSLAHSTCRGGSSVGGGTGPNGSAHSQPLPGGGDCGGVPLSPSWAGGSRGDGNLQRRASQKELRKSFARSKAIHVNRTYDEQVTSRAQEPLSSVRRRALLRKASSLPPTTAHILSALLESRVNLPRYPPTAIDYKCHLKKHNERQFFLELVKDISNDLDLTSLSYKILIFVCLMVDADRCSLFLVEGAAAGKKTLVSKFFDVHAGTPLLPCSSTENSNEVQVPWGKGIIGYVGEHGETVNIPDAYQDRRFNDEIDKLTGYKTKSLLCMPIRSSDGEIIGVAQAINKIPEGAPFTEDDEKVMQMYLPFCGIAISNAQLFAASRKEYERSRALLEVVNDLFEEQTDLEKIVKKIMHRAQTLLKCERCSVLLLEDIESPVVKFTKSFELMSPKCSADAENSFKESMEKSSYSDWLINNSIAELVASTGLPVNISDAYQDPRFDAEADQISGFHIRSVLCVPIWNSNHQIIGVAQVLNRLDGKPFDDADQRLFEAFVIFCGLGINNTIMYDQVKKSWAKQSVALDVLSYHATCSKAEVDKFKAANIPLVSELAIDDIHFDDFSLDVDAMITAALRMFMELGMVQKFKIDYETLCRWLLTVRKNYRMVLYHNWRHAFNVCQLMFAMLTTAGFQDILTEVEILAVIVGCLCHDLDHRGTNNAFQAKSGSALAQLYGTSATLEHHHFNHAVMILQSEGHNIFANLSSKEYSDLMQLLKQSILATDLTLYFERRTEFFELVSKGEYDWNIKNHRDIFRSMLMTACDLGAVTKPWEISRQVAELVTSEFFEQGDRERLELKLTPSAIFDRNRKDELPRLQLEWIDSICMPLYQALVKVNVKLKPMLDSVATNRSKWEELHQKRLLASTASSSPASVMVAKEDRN

| IC50 [1] [nM] | Selectivity ratio [2] | Selectivity ratio [3] | IC50 (Phosphodiesterase 6) [nM] | IC50 [4] [nM] | Selectivity ratio [5] | Compound |
| --- | --- | --- | --- | --- | --- | --- |
| 15.7 | 169 | 2.7 | 2660 | 43 | – | O=C1[C@H]2Cc3c([nH]c4ccccc34)[C@@H](c3ccc4c(c3)OCO4)N2C(=O)CN1[C@@H]1CCN(CCC2CC2)C1 |
| 0.8 | – | – | 494 | 2.2 | – | Cn1ccnc1CCN1CC[C@@H](N2CC(=O)N3[C@H](c4ccc5c(c4)OCO5)c4[nH]c5ccccc5c4C[C@@H]3C2=O)C1 (stereo in doubt; form 1) [listing 1 of 2 here] |
| 1.2 | 300 | 2.9 | 357 | 3.5 | – | O=C1[C@H]2Cc3c([nH]c4ccccc34)[C@@H](c3ccc4c(c3)OCO4)N2C(=O)CN1[C@@H]1CCN(CCc2ncc[nH]2)C1 |
| 12.8 | – | – | – | 6.5 | 0.5 | Cc1ccc([C@@H]2c3[nH]c4ccccc4c3C[C@@H]3C(=O)N([C@@H]4CCN(Cc5ccccc5)C4)CC(=O)N23)cc1 |
| 2.5 | 316 | 1.9 | 807 | 4.7 | – | CN(C)C(=O)CCN1CC[C@@H](N2CC(=O)N3[C@H](c4ccc5c(c4)OCO5)c4[nH]c5ccccc5c4C[C@@H]3C2=O)C1 |
| 132 | – | – | – | 71 | 0.5 | COc1ccc([C@@H]2c3[nH]c4ccccc4c3C[C@@H]3C(=O)N([C@@H]4CCN(Cc5ccccc5)C4)CC(=O)N23)cc1C |
| 3.6 | 172 | 1.2 | 620 | 4.3 | – | CCNC(=O)CCN1CC[C@@H](N2CC(=O)N3[C@H](c4ccc5c(c4)OCO5)c4[nH]c5ccccc5c4C[C@@H]3C2=O)C1 |
| > 1000 | – | – | – | 1000 | – | COc1ccc([C@@H]2c3[nH]c4ccccc4c3C[C@@H]3C(=O)N([C@@H]4CCN(Cc5ccccc5)C4)CC(=O)N23)cc1OC |
| 2.7 | – | – | – | 6.7 | 2.5 | COc1ccc([C@@H]2c3[nH]c4ccccc4c3C[C@@H]3C(=O)N([C@@H]4CCN(Cc5ccccc5)C4)CC(=O)N23)cc1 |
| 0.7 | – | – | 125 | 1.4 | – | Cn1ccnc1CCN1CC[C@@H](N2CC(=O)N3[C@H](c4ccc5c(c4)OCO5)c4[nH]c5ccccc5c4C[C@@H]3C2=O)C1 (stereo in doubt; form 2) [listing 1 of 2 here] |
| 56 | – | – | 2966 | – | – | O=C1[C@H]2Cc3c([nH]c4ccccc34)[C@@H](c3ccc4c(c3)OCO4)N2C(=O)CN1CCN1CCOCC1 |
| – | – | – | – | 85 | – | O=C1[C@H]2Cc3c([nH]c4ccccc34)[C@@H](c3ccc4c(c3)OCO4)N2C(=O)CN1[C@H]1CCN(Cc2ccccc2)C1 |
| 164 | – | – | – | 950 | – | O=C1[C@H]2Cc3c([nH]c4ccccc34)[C@@H](c3ccc4c(c3)OCO4)N2C(=O)CN1C1CN(Cc2ccccc2)C1 |
| – | – | – | – | – | 1.5 | COc1cccc([C@@H]2c3[nH]c4ccccc4c3C[C@@H]3C(=O)N([C@@H]4CCN(Cc5ccccc5)C4)CC(=O)N23)c1 (stereo in doubt; form 1) [listing 1 of 2 here] |
| 4 | – | 3 | – | – | – | C=CCCN1CC[C@@H](N2CC(=O)N3[C@H](c4ccc5c(c4)OCO5)c4[nH]c5ccccc5c4C[C@@H]3C2=O)C1 |
| 127 | – | – | – | 39 | 0.3 | O=C1[C@H]2Cc3c([nH]c4ccccc34)[C@@H](c3ccc(O)nc3)N2C(=O)CN1[C@@H]1CCN(Cc2ccccc2)C1 |
| 19.8 | – | 2.4 | – | 48 | – | CN(C)CC(=O)CN1CC[C@@H](N2CC(=O)N3[C@H](c4ccc5c(c4)OCO5)c4[nH]c5ccccc5c4C[C@@H]3C2=O)C1 |

| IC50 [1] [nM] | Selectivity ratio [2] | Selectivity ratio [3] | IC50 (Phosphodiesterase 6) [nM] | IC50 [4] [nM] | Selectivity ratio [5] | Compound |
| --- | --- | --- | --- | --- | --- | --- |
| 134 | – | – | 8224 | 53 | – | CN(C)CCN1CC(=O)N2[C@H](c3ccc4c(c3)OCO4)c3[nH]c4ccccc4c3C[C@@H]2C1=O |
| 1.5 | 153 | 1.4 | 226 | 2.01 | – | O=C1[C@H]2Cc3c([nH]c4ccccc34)[C@@H](c3ccc4c(c3)OCO4)N2C(=O)CN1[C@@H]1CCN(CCc2ccccn2)C1 |
| 7.1 | 188 | 3 | 1340 | 22 | – | COCCCN1CC[C@@H](N2CC(=O)N3[C@H](c4ccc5c(c4)OCO5)c4[nH]c5ccccc5c4C[C@@H]3C2=O)C1 |
| 13.2 | 134 | 2.3 | 1770 | 31 | – | CCCCCN1CC[C@@H](N2CC(=O)N3[C@H](c4ccc5c(c4)OCO5)c4[nH]c5ccccc5c4C[C@@H]3C2=O)C1 |
| – | – | – | – | – | 0.8 | COc1cccc([C@@H]2c3[nH]c4ccccc4c3C[C@@H]3C(=O)N([C@@H]4CCN(Cc5ccccc5)C4)CC(=O)N23)c1 (stereo in doubt; form 2) [listing 1 of 2 here] |
| – | – | – | 249 | 5.5 | – | O=C1[C@H]2Cc3c([nH]c4ccccc34)[C@@H](c3ccc4c(c3)OCO4)N2C(=O)CN1[C@@H]1CCN(Cc2ccccc2)C1 |
| 28.6 | – | – | – | 44 | – | COc1cccc([C@@H]2c3[nH]c4ccccc4c3C[C@@H]3C(=O)N([C@@H]4CCN(Cc5ccccc5)C4)CC(=O)N23)c1 (stereo in doubt; form 1) [listing 2 of 2 here] |
| 1.9 | 144 | 1.3 | 271 | 2.4 | – | O=C1[C@H]2Cc3c([nH]c4ccccc34)[C@@H](c3ccc4c(c3)OCO4)N2C(=O)CN1[C@@H]1CCN(CCc2cccnc2)C1 |
| 2 | 181 | 2.1 | 358 | 4.2 | – | O=C1[C@H]2Cc3c([nH]c4ccccc34)[C@@H](c3ccc4c(c3)OCO4)N2C(=O)CN1[C@@H]1CCN(CCc2cnccn2)C1 |
| 57 | > 175 | – | > 10000 | – | – | CCCN1CC[C@@H](N2CC(=O)N3[C@H](c4ccc5c(c4)OCO5)c4[nH]c5ccccc5c4C[C@@H]3C2=O)C1 |
| 26 | – | – | 1619 | – | – | O=C1[C@H]2Cc3c([nH]c4ccccc34)[C@@H](c3ccc4c(c3)OCO4)N2C(=O)CN1C1CCN(Cc2ccccc2)CC1 |
| 8.4 | 189 | 5.7 | 1601 | 48 | – | NC(=O)CCN1CC[C@@H](N2CC(=O)N3[C@H](c4ccc5c(c4)OCO5)c4[nH]c5ccccc5c4C[C@@H]3C2=O)C1 |
| 4 | 211 | 1.2 | 846 | 4.7 | – | O=C(CCN1CC[C@@H](N2CC(=O)N3[C@H](c4ccc5c(c4)OCO5)c4[nH]c5ccccc5c4C[C@@H]3C2=O)C1)N1CCC1 |
| – | 640 | 2.6 | – | – | – | Cn1ccnc1CCN1CC[C@@H](N2CC(=O)N3[C@H](c4ccc5c(c4)OCO5)c4[nH]c5ccccc5c4C[C@@H]3C2=O)C1 (stereo in doubt; form 1) [listing 2 of 2 here] |
| 15.6 | – | – | – | 11.8 | – | COc1cccc([C@@H]2c3[nH]c4ccccc4c3C[C@@H]3C(=O)N([C@@H]4CCN(Cc5ccccc5)C4)CC(=O)N23)c1 (stereo in doubt; form 2) [listing 2 of 2 here] |
| – | 173 | 2 | – | – | – | Cn1ccnc1CCN1CC[C@@H](N2CC(=O)N3[C@H](c4ccc5c(c4)OCO5)c4[nH]c5ccccc5c4C[C@@H]3C2=O)C1 (stereo in doubt; form 2) [listing 2 of 2 here] |

— ChEMBL document CHEMBL1136701, “Design, synthesis and biological activity of beta-carboline-based type-5 phosphodiesterase inhibitors” (Bioorg Med Chem Lett, 2003)
